This passage reports inhibition results from PubChem BioAssay AID743061 (The Scripps Research Institute Molecular Screening Center, 2013).

Several values for one entry are separate records, joined by “and”; a condition that tells them apart may be missing. Equal entries are not always repeated.

The target of the assay is Methionine--tRNA ligase, mitochondrial (Homo sapiens) (UniProt Q96GW9). Nature of the assay: inhibitors of human mitochondrial MetRS, late-stage follow-up, selectivity assay for T. brucei MetRS inhibitor project, biochemical, radioactivity, round 1 (AID 743061).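 Note: 0% = DMSO with full reaction and 100% = DMSO wells lacking tRNA.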 As to conditions: recombinant human mtMetRS, [3H]Met tRNA charging, at 10 µM, stronger effect = higher value. The essentials: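 System: recombinant human mitochondrial methionyl-tRNA synthetase (MetRS); Buffer or medium: pH 8.0 reaction buffer containing 2.5 mM ATP; Controls: high DMSO, low without tRNA; Reagent: [3H]Met 240 nM plus bulk E. coli tRNA; Schedule: 15 min preincubation, 1 h reaction, room temperature; Measured by: scintillation counts of TCA-precipitated charged tRNA on filters.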
The term inhibition denotes the relative decrease from the control value, in per cent. As for `CCOC(=O)N1CCC(Nc2c(Nc3ccc(F)cc3)c(=O)c2=O)CC1`, the inhibition is -4.56%.

Regarding `CCN(CCc1nc2ccc(C)cc2[nH]1)C(=O)c1ccc2ncccc2c1`, the inhibition turned out to be 1.1%.

As to `CCCCCCCCCC1NC(C(=O)O)Cc2c1[nH]c1ccccc21` (stereo not given), the inhibition turned out to be 9.9%.

For the compound `CC(=O)N(CCc1ccccc1)C1CC(=O)N(c2ccc(Cl)cc2)C1=O` (stereo not given), the inhibition is -2.95%.

In the case of `CCN(CC)C(=O)C(=O)c1cn(CC(=O)N(CC)c2ccccc2)c2ccccc12`, the inhibition was determined as 9.56%.

On to `O=C(NCc1nc2ccccc2[nH]1)C1=C[C@H](c2ccc3c(c2)OCO3)C[C@H](OCCCCO)O1`, for which the inhibition worked out at 10.2%.

For `O=C(Cn1cnc2ccccc21)Nc1cccc([N+](=O)[O-])c1`, the inhibition is -2.2%.

In the case of `CN1CC(=O)N2C(c3cccc([N+](=O)[O-])c3)c3[nH]c4ccccc4c3C[C@H]2C1=O` (stereo not given in full), the inhibition came out at 14%.

Regarding `CC(C)OCCCN1CC(=O)N2C(c3cccc([N+](=O)[O-])c3)c3[nH]c4ccccc4c3C[C@H]2C1=O` (stereo not given in full), the inhibition was -3.65%.

Turning to `O=C(NNC(=O)c1cc(-c2ccc(Cl)c(Cl)c2)nc2ccccc12)Nc1ccccc1`, the inhibition was -11.2%.

Turning to `CC(=O)N(CCc1ccccc1)C1CC(=O)N(c2ccc(Br)cc2)C1=O` (stereo not given), the inhibition was found to be 2%.

For `O=C(NCc1nc2ccccc2[nH]1)C1=C[C@H](c2ccccc2)C[C@H](OCc2ccc(CO)cc2)O1`, the inhibition is 12.7%.

Take `O=C(NCc1nc2ccccc2[nH]1)C1=C[C@H](c2ccc(Br)cc2)C[C@H](OCCCCO)O1`: the inhibition was -2.4%.

As for `O=C(CC=NOCc1ccc([N+](=O)[O-])cc1)Nc1ccc(Br)cc1`, the inhibition is -6.71%.

For the compound `Cc1cccc(C(=O)NCCc2nc3ccccc3n2CCOc2ccccc2)c1`, the inhibition turned out to be 4.57%.

As to `CC(CC(=O)Nc1cccc(Br)c1)=NNC(=O)c1ccc(O)cc1O`, the inhibition worked out at 4.55%.

With `O=C1[C@@H]2Cc3c([nH]c4ccccc34)C(c3cccc([N+](=O)[O-])c3)N2C(=O)CN1CCCO` (stereo not given in full), the inhibition was found to be 4.46%.

For `O=C(Cn1cc(C(=O)C(=O)N2CCOCC2)c2ccccc21)NCC1CCCO1` (stereo not given), the inhibition was 5.42%.

For the compound `Cc1ccc2[nH]c3nc(SCC(=O)Nc4ccc(C(F)(F)F)cc4)nnc3c2c1`, the inhibition was found to be 4.54%.

With `COc1ccccc1NC(=O)CSc1nnc2c(n1)[nH]c1ccc(C)cc12`, the inhibition stood at 7.39%.

In the case of `O=C(Cn1cc(C(=O)c2ccccc2)c2ccccc21)Nc1cccc(C(F)(F)F)c1`, the inhibition was found to be 9.64%.

In the case of `Cc1ccc(CNC(=O)CSc2nnc3c(n2)[nH]c2ccc(C)cc23)cc1`, the inhibition came out at 5.9%.

As to `O=C1CC(NCCc2ccccc2)C(=O)N1c1ccc(Br)cc1` (stereo not given), the inhibition came to 6.62%.

On to `O=C(Cn1cc(C(=O)C(=O)N2CCOCC2)c2ccccc21)Nc1cccc(C(F)(F)F)c1`, for which the inhibition is -6.56%.

`Cc1ccc(NC(=O)CN(C)C(=O)CCSc2ccc(F)cc2)cc1`: the inhibition was -21.5%.

With `COc1ccc(CCN(C(=S)Nc2ccccc2)C2CC(=O)N(c3ccc(Cl)cc3)C2=O)cc1` (stereo not given), the inhibition turned out to be 61.9%.

For the compound `O=C(NCCc1nc2ccccc2[nH]1)c1ccc(Cl)c(Cl)c1`, the inhibition came to 27.7%.

Take `COc1ccccc1NS(=O)(=O)c1cccc(NC(=O)Nc2ccccc2)c1`: the inhibition is 19.1%.

On to `COc1ccccc1-n1c(SCC(=O)Nc2ccc(Cl)cc2)nc(O)c(Cc2ccccc2)c1=O`, for which the inhibition is -19.7%.

`O=C(Nc1ccc(F)c(Cl)c1)C1CC(=O)n2c(nc3ccccc32)N1` (stereo not given): the inhibition is 4.32% and 12.5%.

As to `O=C(NCc1nc2ccccc2[nH]1)C1=C[C@@H](c2ccc(Br)cc2)C[C@@H](OCc2ccc(CO)cc2)O1`, the inhibition was 16.7%.

Turning to `COc1ccccc1NC(=O)Cn1cc(C(=O)C(=O)N2CCOCC2)c2ccccc21`, the inhibition is -8.03%.

For the compound `CC(=O)c1ccc(N2CCN(C(=O)CCCn3c(=O)[nH]c4ccc(Br)cc4c3=O)CC2)cc1`, the inhibition is 7.87%.

`O=C(NCc1nc2ccccc2[nH]1)C1=C[C@H](C2CC2)C[C@H](OCc2ccc(CO)cc2)O1`: the inhibition was determined as 12.6%.

Turning to `O=C(CSc1nnc2c(n1)[nH]c1ccc(Br)cc12)NCc1ccccc1`, the inhibition amounted to 21.6%.
